ChEMBL document CHEMBL1144477, “Design, synthesis and cytotoxic properties of novel 1-[4-(2-alkylaminoethoxy)phenylcarbonyl]-3,5-bis(arylidene)-4-piperidones and related compounds” (Eur J Med Chem, 2007)

How the values were obtained:
HCT-15 = test: Cytotoxicity against human HCT15 cells; type: cell-based
KM12 = test: Cytotoxicity against human KM12 cells; type: cell-based
K562 = test: Cytotoxicity against human K562 cells; type: cell-based
[1] = Cytotoxicity against human RPMI8226 cells; type: cell-based; conditions: RPMI-8226
L1210 = test: Cytotoxicity against […] mouse L1210 cells; type: cell-based
Method in brief: (§1)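 Human Molt 4/C8 and CEM T-lymphocytes and murine L1210 cells were each exposed to at least three compound concentrations at 37 °C for 48 h. Growth inhibition was then measured, and IC50 values were derived from it.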

[2] = Cytotoxicity against human Molt4/C8 cells; type: cell-based; conditions: MOLT-4; method in brief: as §1
SW-620 = test: Cytotoxicity against human SW620 cells; type: cell-based
HCC 2998 = test: Cytotoxicity against human HCC2998 cells; type: cell-based
[3] = Cytotoxicity against human HL60 (TB) cells; type: cell-based; conditions: HL-60
CCRF-CEM = test: Cytotoxicity against human CEM cells; type: cell-based; method in brief: as §1
COLO 205 = test: Cytotoxicity against human COLO205 cells; type: cell-based
SR = test: Cytotoxicity against human SR cells; type: cell-based
HCT-116 = test: Cytotoxicity against human HCT116 cells; type: cell-based
[4] = Cytotoxicity against human NCI49 cell lines; type: cell-based
HepG2 = test: Induction of apoptosis in human HepG2 cells at 20 uM by TUNEL assay; type: functional
Method in brief: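 HepG2 cells (ATCC) were kept in DMEM with 10% fetal calf serum and penicillin G/streptomycin/amphotericin B, at 37 °C in humidified 5% CO2. Cells on chambered slides were treated with the compound; controls had no addition or DMSO only. After 48 h, cells were fixed, permeabilized and TUNEL-stained (fluorescein). Labelled apoptotic cells were counted by fluorescence microscopy and reported as a percentage.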

O=C1/C(=C/c2ccc(Cl)cc2)CN(C(=O)c2ccc(OCCN3CCCCC3)cc2)C/C1=C\c1ccc(Cl)cc1
IC50 (HCT-15): 49 µM
IC50 (KM12): 19.1 µM
IC50 (K562): 4.37 µM
IC50 [1]: 0.759 µM
IC50 (L1210): 103 µM
IC50 [2]: 34 µM
IC50 (SW-620): 3.55 µM
IC50 (HCC 2998): 1.58 µM
IC50 [3]: 20.4 µM
IC50 (CCRF-CEM): 9.98 µM
IC50 (COLO 205): 15.8 µM
IC50 (SR): 2.29 µM
IC50 (HCT-116): 47.9 µM
IC50 [4]: > 11.5 µM

O=C1/C(=C/c2ccccc2)CN(C(=O)c2ccc(OCCN3CCCCC3)cc2)C/C1=C\c1ccccc1
IC50 (L1210): 8.4 µM
IC50 [2]: 1.48 µM
IC50 (CCRF-CEM): 1.16 µM

O=C1/C(=C/c2ccccc2)CN(C(=O)c2ccc(OCCN3CCOCC3)cc2)C/C1=C\c1ccccc1
IC50 (HCT-15): 1.45 µM
IC50 (KM12): 0.129 µM
IC50 (K562): 0.158 µM
IC50 [1]: 0.123 µM
IC50 (L1210): 222 µM
IC50 [2]: 8.42 µM
IC50 (SW-620): 0.191 µM
IC50 [3]: 0.562 µM
IC50 (CCRF-CEM): 6.84 µM
IC50 (COLO 205): 22.9 µM
IC50 (HCT-116): 0.339 µM
IC50 [4]: > 2.63 µM

CCN(CC)CCOc1ccc(C(=O)N2C/C(=C\c3ccc(C)cc3)C(=O)/C(=C/c3ccc(C)cc3)C2)cc1
IC50 (L1210): 2.28 µM
IC50 [2]: 1.32 µM
IC50 (CCRF-CEM): 1.33 µM

O=C1/C(=C/c2ccccc2)CN(C(=O)c2ccccc2)C/C1=C\c1ccccc1
IC50 (L1210): 12 µM
IC50 [2]: 1.7 µM
IC50 (CCRF-CEM): 1.64 µM

CN(C)CCOc1ccc(C(=O)N2C/C(=C\c3ccccc3)C(=O)/C(=C/c3ccccc3)C2)cc1
IC50 (L1210): 10.2 µM
IC50 [2]: 0.58 µM
IC50 (CCRF-CEM): 1.24 µM

CC[N+](C)(CC)CCOc1ccc(C(=O)N2C/C(=C\c3ccc(C)cc3)C(=O)/C(=C/c3ccc(C)cc3)C2)cc1
IC50 (HCT-15): 9.33 µM
IC50 (KM12): 9.33 µM
IC50 (K562): 1.35 µM
IC50 [1]: 1.26 µM
IC50 (L1210): 18.7 µM
IC50 [2]: 12.4 µM
IC50 (SW-620): 10.5 µM
IC50 (HCC 2998): 6.17 µM
IC50 [3]: 11.8 µM
IC50 (CCRF-CEM): 23.7 µM
IC50 (COLO 205): 8.91 µM
IC50 (SR): 22.9 µM
IC50 (HCT-116): 14.1 µM
IC50 [4]: 7.76 µM

CCN(CC)CCOc1ccc(C(=O)N2C/C(=C\c3ccc(Cl)cc3)C(=O)/C(=C/c3ccc(Cl)cc3)C2)cc1
IC50 (L1210): 47.3 µM
IC50 [2]: 18.3 µM
IC50 (CCRF-CEM): 12.3 µM

CC[N+](C)(CC)CCOc1ccc(C(=O)N2C/C(=C\c3ccc([N+](=O)[O-])cc3)C(=O)/C(=C/c3ccc([N+](=O)[O-])cc3)C2)cc1
IC50 (L1210): 65 µM
IC50 [2]: 40.2 µM
IC50 (CCRF-CEM): 39.3 µM

Cl.O=C1/C(=C/c2ccc(Cl)cc2)CN(C(=O)c2ccc(OCCN3CCOCC3)cc2)C/C1=C\c1ccc(Cl)cc1
Activity (HepG2): 29.25%
IC50 (HCT-15): 2.19 µM
IC50 (KM12): 2.29 µM
IC50 (K562): 6.76 µM
IC50 [1]: 0.132 µM
IC50 (L1210): 81.4 µM
IC50 [2]: 18.8 µM
IC50 (SW-620): 1.45 µM
IC50 (HCC 2998): < 0.005 µM
IC50 [3]: 5.5 µM
IC50 (CCRF-CEM): 8.26 µM
IC50 (HCT-116): 7.25 µM
IC50 [4]: < 0.562 µM

Cc1ccc(/C=C2\CN(C(=O)c3ccc(OCCN(C)C)cc3)C/C(=C\c3ccc(C)cc3)C2=O)cc1
IC50 (HCT-15): 0.912 µM
IC50 (KM12): 0.776 µM
IC50 (K562): 1.82 µM
IC50 [1]: 0.224 µM
IC50 (L1210): 7.14 µM
IC50 [2]: 1.39 µM
IC50 (SW-620): 0.562 µM
IC50 (HCC 2998): 0.229 µM
IC50 [3]: 1.32 µM
IC50 (CCRF-CEM): 0.884 µM
IC50 (COLO 205): 1.02 µM
IC50 (SR): 0.479 µM
IC50 (HCT-116): 1.38 µM
IC50 [4]: 1.15 µM

O=c1[nH]cc(F)c(=O)[nH]1 [FLUOROURACIL]
IC50 (HCT-15): 6.61 µM
IC50 (KM12): 7.94 µM
IC50 (K562): 126 µM
IC50 [1]: 3.55 µM
IC50 (SW-620): 18.6 µM
IC50 (HCC 2998): 5.75 µM
IC50 [3]: 85.1 µM
IC50 (COLO 205): 3.39 µM
IC50 (SR): 60.3 µM
IC50 (HCT-116): 2.04 µM
IC50 [4]: > 29.5 µM

O=C1/C(=C/c2ccc([N+](=O)[O-])cc2)CN(C(=O)c2ccc(OCCN3CCCCC3)cc2)C/C1=C\c1ccc([N+](=O)[O-])cc1
IC50 (L1210): 4.74 µM
IC50 [2]: 0.33 µM
IC50 (CCRF-CEM): 0.315 µM
